From ChEMBL document CHEMBL1122517, “2-Phenylindoles. Relationship between structure, estrogen receptor affinity, and mammary tumor inhibiting activity in the rat” (1984)

Assays:
[1] = molecular target: Estrogen receptor (Bos taurus) (UniProt Q9XSB5+P49884); assay: Relative binding affinity for the calf uterine estrogen receptor measured as the ratio of molar concentration of 17-beta-estradiol (E2) and inhibitor required to decrease the amount of bound [3H]E2 by 50%; assay type: protein assay
Outline: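 Competitive binding in calf uterine cytosol with 5×10^-9 M [3H]estradiol, 18 h at 4 °C, Tris/EDTA buffer (0.01 M, pH 7.5). Unbound ligand was removed with dextran-coated charcoal (90 min, 4 °C) and supernatant radioactivity counted. Six competitor concentrations gave 10–90% bound. From semilog plots, RBA = ratio of molar concentrations of estradiol to compound giving 50% decrease in binding, ×100.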

[2] = molecular target: T1, Estrogen receptor (Mus musculus) (UniProt O08537+P19785); assay: Uterotrophic activity in mice as uterus dry weight (mg)/body weight (g) *100 at 1 ug dose; assay type: functional, tissue-based
Outline: (§1)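 Immature 19-day-old female NMRI mice, groups of 10. Compound dose per animal in olive oil (50 µL) sc on 3 consecutive days. Mice were killed 24 h after the last injection. Uteri were Bouin-fixed 20 h, cleaned, washed with alcoholic LiCl, and dried at 100 °C for 24 h. Effect = uterine dry weight (mg)/body weight (g) ×100; mean ± SD.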

[3] = molecular target: T1, Estrogen receptor (Mus musculus); assay: Uterotrophic activity in mice as uterus dry weight (mg)/body weight (g) *100 at 125 ug dose; assay type: functional, tissue-based; outline: as §1
[4] = molecular target: T1, Estrogen receptor (Mus musculus); assay: Uterotrophic activity in mice as uterus dry weight (mg)/body weight (g) *100 at 5 ug dose; assay type: functional, tissue-based; outline: as §1
[5] = molecular target: T1, Estrogen receptor (Mus musculus); assay: Uterotrophic activity in mice as uterus dry weight (mg)/body weight (g) *100 at 25 ug dose; assay type: functional, tissue-based; outline: as §1
[6] = molecular target: T1, Estrogen receptor (Mus musculus); assay: Anti-uterotrophic activity in mice as uterus dry weight (mg)/body weight (g) *100 at 25 ug dose; assay type: functional, tissue-based
Outline: (§2)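 Immature female NMRI mice, 19 days old, groups of 10, given sc injections on 3 consecutive days. Each injection held 0.4 μg estrone plus the indole dose per animal, in olive oil (50 μL). Killed 24 h after the last injection. Uteri were fixed in Bouin solution, washed, and dried 24 h at 100 °C. Read-out was uterine dry weight (mg)/body weight (g) × 100, mean ± SD.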

[7] = molecular target: T1, Estrogen receptor (Mus musculus); assay: Anti-uterotrophic activity in mice as uterus dry weight (mg)/body weight (g) *100 at 1 ug dose; assay type: functional, tissue-based; outline: as §2
[8] = molecular target: T1, Estrogen receptor (Mus musculus); assay: Anti-uterotrophic activity in mice as uterus dry weight (mg)/body weight (g) *100 at 125 ug dose; assay type: functional, tissue-based; outline: as §2
[9] = molecular target: T1, Estrogen receptor (Mus musculus); assay: Percentage inhibition of uterotrophic activity at 25 ug dose; assay type: functional
Outline: (§3)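 Antiuterotrophic test in immature 19-day-old female NMRI mice (n=10), dosed sc on 3 consecutive days with 0.4 µg estrone per animal per day plus compound in olive oil. Uterine dry weight/body weight ×100 was read 24 h after the last dose. Inhibition % = 100 − [(E_S,T − E_V)/(E_S − E_V)]×100.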

[10] = molecular target: T1, Estrogen receptor (Mus musculus); assay: Percentage inhibition of uterotrophic activity at 5 ug dose; assay type: functional; outline: as §3
[11] = molecular target: T1, Estrogen receptor (Mus musculus); assay: Percentage inhibition of uterotrophic activity at 125 ug dose; assay type: functional; outline: as §3
[12] = molecular target: T1, Estrogen receptor (Mus musculus); assay: Anti-uterotrophic activity in mice as uterus dry weight (mg)/body weight (g) *100 at 5 ug dose; assay type: functional, tissue-based; outline: as §2

T1 sequence (O08537 whole entry, looked up): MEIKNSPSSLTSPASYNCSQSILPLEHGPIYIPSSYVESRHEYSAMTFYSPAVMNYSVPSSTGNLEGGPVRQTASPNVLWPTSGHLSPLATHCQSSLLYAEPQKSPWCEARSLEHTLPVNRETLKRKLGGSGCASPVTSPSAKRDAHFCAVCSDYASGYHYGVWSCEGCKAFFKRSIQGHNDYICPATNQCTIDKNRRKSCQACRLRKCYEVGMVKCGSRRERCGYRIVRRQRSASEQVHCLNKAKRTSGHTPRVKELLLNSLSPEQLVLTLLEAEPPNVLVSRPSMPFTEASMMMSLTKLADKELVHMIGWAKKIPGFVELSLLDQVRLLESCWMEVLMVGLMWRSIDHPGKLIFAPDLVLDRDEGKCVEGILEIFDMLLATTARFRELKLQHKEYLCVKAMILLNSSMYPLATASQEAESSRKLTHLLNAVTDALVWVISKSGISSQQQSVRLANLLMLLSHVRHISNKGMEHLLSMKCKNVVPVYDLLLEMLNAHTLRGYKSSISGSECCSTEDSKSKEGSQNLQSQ
T1 sequence (P19785 whole entry, looked up): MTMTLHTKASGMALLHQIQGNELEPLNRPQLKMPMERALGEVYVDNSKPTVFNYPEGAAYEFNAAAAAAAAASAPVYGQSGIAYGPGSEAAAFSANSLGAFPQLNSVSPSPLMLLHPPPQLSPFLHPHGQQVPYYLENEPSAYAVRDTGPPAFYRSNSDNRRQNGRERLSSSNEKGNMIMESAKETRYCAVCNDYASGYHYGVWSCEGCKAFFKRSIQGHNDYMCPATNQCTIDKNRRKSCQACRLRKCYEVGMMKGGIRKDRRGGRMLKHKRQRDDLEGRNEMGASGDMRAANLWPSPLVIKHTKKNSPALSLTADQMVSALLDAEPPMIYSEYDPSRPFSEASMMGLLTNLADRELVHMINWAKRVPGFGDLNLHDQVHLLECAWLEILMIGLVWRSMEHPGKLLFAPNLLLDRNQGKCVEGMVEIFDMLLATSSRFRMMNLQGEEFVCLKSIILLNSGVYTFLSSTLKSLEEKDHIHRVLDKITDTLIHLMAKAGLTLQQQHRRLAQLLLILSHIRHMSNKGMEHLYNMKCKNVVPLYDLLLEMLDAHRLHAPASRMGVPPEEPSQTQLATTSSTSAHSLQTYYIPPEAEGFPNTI

SMILES | RBA [1] | other results
CCn1c(-c2cccc(O)c2)cc2cc(O)ccc21 | 1.7 | 
CCc1c(-c2ccc(OC(C)=O)cc2)n(CC)c2ccc(OC(C)=O)cc12 |  | Uterotrophic effect [2]: 29.5; Uterotrophic effect [3]: 40.2; Uterotrophic effect [4]: 39.1; Uterotrophic effect [5]: 42.4
CCCCn1c(-c2ccc(O)cc2)cc2ccc(O)cc21 | 4.3 | 
CCCn1c(-c2cccc(O)c2)c(C)c2ccc(O)cc21 | 3.5 | 
CCn1c(-c2cccc(OC(C)=O)c2)c(C)c2ccc(OC(C)=O)cc21 |  | Uterotrophic effect [2]: 15.2; Uterotrophic effect [3]: 39.1; Anti-uterotrophic effect [6]: 40.6; Anti-uterotrophic effect [7]: 46.9; Uterotrophic effect [4]: 17.2; Uterotrophic effect [5]: 30.2; Anti-uterotrophic effect [8]: 37.4; inhibition [9]: 15%; inhibition [10]: 11%; inhibition [11]: 26%; Anti-uterotrophic effect [12]: 41.7
CCn1c(-c2ccc(O)cc2)cc2cc(O)ccc21 | 5.8 | 
CCCn1c(-c2ccc(O)cc2)cc2ccc(O)cc21 | 8.5 | 
CCn1c(-c2ccc(O)cc2)cc2ccc(O)cc21 | 16 | 
CCn1c(-c2cccc(O)c2)c(C)c2ccc(O)cc21 | 3 | 
CCCn1c(-c2ccc(O)cc2)cc2cc(O)ccc21 | 18 | 

Now from value to compound, other results behind:

RBA [1] | SMILES | other results
9.5 | CCn1c(-c2ccc(O)cc2)c(C)c2cc(O)ccc21 | 
4.6 | CCCCn1c(-c2ccc(O)cc2)c(C)c2cc(O)ccc21 | 
0.02 | CCn1c(-c2ccc(O)cc2)c(C)c2cccc(O)c21 | 
0.06 | Cc1c(-c2ccc(O)cc2)[nH]c2ccc(O)cc12 | 
5.9 | CCc1c(-c2ccc(O)cc2)n(C)c2cc(O)ccc12 | 
3.5 | Cc1c(-c2ccc(O)cc2)n(C(C)C)c2ccc(O)cc12 | 
16 | CCCn1c(-c2ccc(O)cc2)c(C)c2cc(O)ccc21 | 
7.4 | CCCn1c(-c2cccc(O)c2)c(C)c2cc(O)ccc21 | 
10 | Cc1c(-c2ccc(O)cc2)n(C)c2cc(O)ccc12 | 
23 | CCc1c(-c2ccc(O)cc2)n(CC)c2ccc(O)cc12 | 
13 | CCCn1c(-c2ccc(O)cc2)c(C)c2ccc(O)cc21 | 
